CHO-K1 Ca antag = nonselective inhibitor or artifact in parental CHO-K1 cells; actives 0.6% (n = 360,000); AID 602250; ATP-induced calcium, Fluo-8 fluorescence; inhibition, % at 3 µM;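 active means inhibition above a per-plate cutoff, the plate's mean sample inhibition plus 3 SD, cut at about 24% in these data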
M5 PAM = human M5 muscarinic receptor positive allosteric modulators, primary screen, CHO-K1 cells, Fluo-8 calcium fluorescence. Muscarinic acetylcholine receptor M5 (Homo sapiens), P08912. AID 624038, 2012. activation, % at 3 µM. actives 0.3% (n = 360,000). CHO-K1 hM5, ACh EC20 PAM; 0% = ACh EC20, 100% = ACh EC100;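 active means activation above the run cutoff, the mean activation of all test compounds plus 3 SD, cut at about 18% in these data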
Target sequence (P08912 whole entry, looked up): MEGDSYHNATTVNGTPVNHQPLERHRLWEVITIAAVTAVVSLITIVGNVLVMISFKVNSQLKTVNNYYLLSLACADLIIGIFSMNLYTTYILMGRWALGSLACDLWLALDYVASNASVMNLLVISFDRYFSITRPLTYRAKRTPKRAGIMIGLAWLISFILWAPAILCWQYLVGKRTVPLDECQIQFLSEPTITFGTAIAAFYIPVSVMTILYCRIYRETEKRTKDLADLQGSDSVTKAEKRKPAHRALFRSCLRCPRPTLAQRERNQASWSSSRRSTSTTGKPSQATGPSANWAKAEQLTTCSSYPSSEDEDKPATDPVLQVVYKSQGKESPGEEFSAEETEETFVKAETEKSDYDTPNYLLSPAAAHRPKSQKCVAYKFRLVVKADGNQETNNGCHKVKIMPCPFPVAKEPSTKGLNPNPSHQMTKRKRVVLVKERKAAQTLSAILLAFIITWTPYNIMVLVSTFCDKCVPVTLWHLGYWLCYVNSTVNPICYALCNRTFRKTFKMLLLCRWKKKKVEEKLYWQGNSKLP
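System: CHO-K1 cell line with stable human muscarinic M5 receptor expression | Also added: EC20 acetylcholine as agonist stimulus | Compound: One concentration, 3 µM final (nominal) | Timing: Fluo-8 loading 80 min at 37 °C plus 30 min room temperature | Measured by: Fluo-8 calcium dye fluorescence, kinetic read | Read-out basis: % activation, ACh-normalized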
M1 PAM parental = nonselective calcium activators in parental CHO-K1 cells, primary screen, counter-screen for M1 PAM project, cell-based, Fluo-8 calcium fluorescence, full deck, 1536-well. ATP EC20; 0% at ATP EC20, 100% at ATP max. activation, % at 3 µM. actives 0.02% (n = 360,000);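 active means activation above the run cutoff, the mean activation of all test compounds plus 3 SD, cut at about 40% in these data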;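 further: peak over basal fluorescence ratio in a 140 s read after ATP addition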
CHRM5 antagonist = human M5 muscarinic receptor antagonists, primary screen, CHO cells, Fluo-8 calcium fluorescence. CHO-hM5 cells, ACh EC80. inhibition, % at 3 µM. Muscarinic acetylcholine receptor M5 (Homo sapiens), P08912. AID 624040, 2012. actives 0.59% (n = 360,000);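 active means inhibition above a per-plate cutoff, the mean of that plate's test compounds plus 3 SD, cut at about 27% in these data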
CHO-K1 Ca ag = counter-screen for M1 agonists: effect in parental CHO-K1 cells; Fluo-8 calcium fluorescence; scaled to maximal ATP response, vehicle zero; activation, % at 3 µM; actives 0.48% (n = 360,000); in the data active means activation above about 15%;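 further: untransfected CHO-K1 host cells lacking M1 receptor as counterscreen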
CHRM5 agonist = human M5 muscarinic receptor agonists, primary screen, CHO-K1 cells, Fluo-8 calcium fluorescence; CHO-K1 hM5 cells; 0% DMSO wells, 100% maximal acetylcholine response; activation, % at 3 µM; AID 624037, 2012; Muscarinic acetylcholine receptor M5 (Homo sapiens), P08912; actives 0.19% (n = 360,000);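 active means activation above the run's mean over test compounds plus 3 SD, cut at about 23% in these data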;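 further: signal is peak over basal fluorescence ratio across the kinetic read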
Numbers stand for hits; n = inactive. Rows were chosen to be rich in hits. Some 1.7% of all compounds tested hit in one or more screens of this group.

SMILES	CHO-K1 Ca antag	M5 PAM	M1 PAM parental	CHRM5 antagonist	CHO-K1 Ca ag	CHRM5 agonist
Cc1ccc(CNc2ncnc3cc(Cl)ccc23)cc1	n	n	n	35	n	n
O=C(NC1CC1)C1CCN(C2CCN(C(=O)/C=C/c3cccs3)CC2)CC1	n	28.4	n	29.3	n	n
COC(=O)c1ccccc1NC(=O)c1ccc(-c2cccc(Cl)c2)o1	n	n	n	n	n	n
C=CCNC(=O)c1cnn(-c2ccccc2)c1-c1ccccc1	n	n	n	n	n	n
O=C(Nc1nnc(CCN2CCCCC2)s1)c1ccccc1Cl	n	n	n	n	20	n
S=C(NCc1ccco1)Nc1cc(Cl)c(Cl)cc1Cl	n	n	n	33	n	n
Cc1cccn2c(N)c(-c3ccccc3)nc12	n	n	n	n	n	n
c1ccc(CNc2ncnc3scc(-c4cccs4)c23)nc1	n	n	n	28.1	n	n
CCN=C(NCC)SC1CC(=O)N(c2ccc(OC)cc2)C1=O (stereo unspecified)	n	n	n	n	n	n
O=C1CC[C@@H](CN(Cc2ccccn2)Cc2nc(-c3ccc(C(F)(F)F)cc3)no2)N1	n	n	n	n	n	n
C=CCC(O)(CCN1CCCCC1)c1ccccc1 (stereo unspecified)	n	n	n	45.8	n	n
C[n+]1c(/C=C/c2ccc(O)cc2)ccc2ccccc21	n	n	n	n	n	n
CCSc1nnc(NC(=O)CSc2nncc(=O)n2N)s1	n	n	n	n	n	n
O=C(COc1ccc(Cl)cc1Cl)Nc1ccccn1	n	n	n	n	n	n
N/C(=N\OCc1ccc([N+](=O)[O-])cc1)c1ccncc1	30	n	n	n	n	n
Cc1ccccc1NC(=O)CCN1CCN(Cc2ccccc2)CC1	n	n	n	n	n	n
CCN1CCCC(Sc2nc3c([nH]2)c(=S)n(C)c(=O)n3C)C1 (stereo unspecified)	n	n	n	n	16.1	n
CCN(CC)C(=O)CSc1nnc(-c2cc(-c3ccc(Cl)cc3)nc3ccccc23)o1	n	n	n	n	n	n
CCN(CC)CCOC(=O)C1c2ccccc2Oc2ccccc21	n	n	n	100	n	n
COC(=O)[C@H](CCSC)NC(=O)NC1CC1	n	n	n	n	n	n
CCc1c(C)sc(NC(=O)c2cc(-c3ccc(O)cc3)on2)c1C#N	33	n	n	n	n	n
O=C(Nc1ccc(Cl)cc1)Nc1ccccc1C(=O)NCc1ccco1	n	n	n	n	n	n
CC(OC(=O)c1cc(-c2cccnc2)nc2ccccc12)C(=O)Nc1ccc2ccccc2c1 (stereo unspecified)	n	n	n	n	n	n
COc1ccc(CN(C)Cc2c(O)ccc3ccccc23)cc1	n	n	n	n	n	n
O=C(O)c1cc(S(=O)(=O)NCCN2CCNC2=O)ccc1O	n	n	n	n	n	n
Cc1ccccc1C(=O)N1CCN(c2ccc(NC(=O)c3ccc4c(c3)OCCO4)cc2)CC1	n	n	n	n	19	n
O=C(NC(NNc1ccc([N+](=O)[O-])cc1)(C(F)(F)F)C(F)(F)F)c1ccc(Cl)cc1	n	n	n	27	n	n
